This excerpt belongs to a sample that is enriched for hits.
L major viab: Leishmania major promastigote growth inhibition, primary screen. 9% of 200,000 active. Leishmania major promastigotes, resazurin fluorescence viability. inhibition, % at 10 µM; in the data active = inhibition above about 50%;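 note: promastigotes grown with compound for 44 hours at 28 °C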
Mdm2 ligase inh: MDM2-luciferase reporter signal enhancers, primary screen, MDM2 E3 ligase inhibitor project, cell-based, luminescence, 1536-well; E3 ubiquitin-protein ligase Mdm2 (Homo sapiens), Q00987; signal enhancement, % at 5 µM; 0.11% of 210,000 active; cell-based MDM2 ubiquitination luciferase reporter, 2 h; 0 = plate control, 100 = twice control, blank-subtracted;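 active = signal enhancement of 30% or more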;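 note: luminescence tracks abundance of the self-degrading MDM2-luciferase fusion protein; higher signal means inhibition of MDM2 E3 ligase activity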
Target sequence (Q00987 whole entry, looked up, the tested form may be a part): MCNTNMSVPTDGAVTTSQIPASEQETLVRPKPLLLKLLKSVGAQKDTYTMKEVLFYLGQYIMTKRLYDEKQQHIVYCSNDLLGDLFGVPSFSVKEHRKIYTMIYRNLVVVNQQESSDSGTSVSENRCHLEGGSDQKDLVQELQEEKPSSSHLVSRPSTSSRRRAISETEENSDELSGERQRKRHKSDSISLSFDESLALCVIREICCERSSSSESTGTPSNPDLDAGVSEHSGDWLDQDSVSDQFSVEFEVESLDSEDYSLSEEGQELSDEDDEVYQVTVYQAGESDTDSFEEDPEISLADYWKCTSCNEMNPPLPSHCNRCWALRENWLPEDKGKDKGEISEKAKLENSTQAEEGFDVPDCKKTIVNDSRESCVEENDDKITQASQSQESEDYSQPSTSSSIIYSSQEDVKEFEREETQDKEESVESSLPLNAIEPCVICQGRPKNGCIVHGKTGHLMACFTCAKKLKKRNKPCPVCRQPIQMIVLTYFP
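Test system: mammalian cells stably expressing self-ubiquitinating, self-degrading MDM2 E3–luciferase fusion; Amount: 2000 cells in each well; Medium: DMEM; Schedule: 4 h settle plus 2 h compound, 37 °C; Technique: SteadyLite luciferase luminescence after 15 min room-temperature reagent incubation; Benchmarks: plate control and blank wells.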
S1P3 antag: S1P3 receptor antagonists, primary screen, cell-based | Sphingosine 1-phosphate receptor 3 (Homo sapiens), Q99500 | inhibition, % at 4.98 µM | 0.27% of 170,000 active | CHO S1P3 NFAT-BLA reporter, FRET fluorescence, antagonist mode;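 active = inhibition above the plate cutoff, the mean inhibition of test wells on that plate plus 3 SD, cut at about 28% in these data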;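 note: cells challenged with S1P at its EC80 of 0.8 µM; blue over green emission ratio from cleaved BLA substrate after 4 h stimulation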
S1P4 antag: S1P4 receptor antagonists, primary screen, cell-based; S1P4-expressing cells, antagonist mode, reporter read-out; inhibition, % at 4.98 µM; AID 1510, 2009; Sphingosine 1-phosphate receptor 4 (Homo sapiens), O95977; 0.26% of 220,000 active; in the data active = inhibition above about 29%
S1P4 agonist: S1P4 receptor agonists, primary screen, cell-based; S1P4-expressing cell line, agonist reporter assay; activation, % at 4.98 µM; AID 1509, 2009; Sphingosine 1-phosphate receptor 4 (Homo sapiens), O95977; 0.35% of 220,000 active; in the data active = activation above about 11%
Of the large screens only hits and unclear results are named; the others gave an inactive call.

Cc1cccc(-c2nnn3c2nc(NCCc2ccc(S(N)(=O)=O)cc2)c2ccccc23)c1	none
CN(CCC#N)C(=O)CC(Cc1ccccc1)C1CCOC(C)(C)C1 (stereo not given)	none (no result: L major viab)
Cc1ccc(C(=O)NC(NC(=O)c2ccc(C)cc2)c2cccc([N+](=O)[O-])c2)cc1	none
CCOc1ccc(NC(=O)C(C)Oc2ccccc2C(=O)Nc2ccc(C)c(Cl)c2)cc1 (stereo not given)	none (no result: S1P3 antag)
O=c1c2ccccc2[nH]c(=S)n1CCCN1CCOCC1	none (no result: S1P3 antag)
Cc1cccc(-n2c(C)nc3cc(C(=O)NCc4ccc5c(c4)OCO5)ccc32)c1	none
Cc1onc(-c2c(F)cccc2Cl)c1C(=O)Nc1sc2c(c1C(N)=O)CCC2	L major viab 63 (no result: S1P3 antag)
COc1c(Cl)cc(Cl)cc1C(=O)Nc1ccc(C(=O)O)cc1	none
CCC(=O)N1c2ccc(S(=O)(=O)CCC(=O)N3CCn4c3nc3ccccc34)cc2CC1C (stereo not given)	L major viab 78.7
COc1cc(C2NCC(c3ccc(Cl)cc3Cl)c3c2[nH]c2ccccc32)cc(OC)c1OC (stereo not given)	L major viab 99
COc1ccc(CN2CCN(C(=O)c3cccs3)CC2)c(OC)c1OC	L major viab 95
CC(=O)c1cc2c(cc1N/C(=N/S(=O)(=O)c1ccc(C)cc1)c1ccccc1)OCO2	L major viab 58.8
CC1CCN(CCCNC(=O)c2cc3c(=O)n(C)c4ccccc4c3n2C)CC1	L major viab 63
Cc1c(C(=O)NCCCN2CCOCC2)sc2nc(-c3ccc(F)cc3)cn12	L major viab 79.0
CC(=O)N1CCc2ccc(S(=O)(=O)N3CC(C)OC(C)C3)cc21 (stereo not given)	none
COc1cccc(NS(=O)(=O)c2ccc(OC)c(OC)c2)c1	S1P3 antag 63
O=C1CC(c2ccccc2)n2nc(N3C(=O)c4ccccc4C3=O)nc2N1 (stereo not given)	none (no result: S1P3 antag)
CCCOc1ccc(C(C(=O)OCCN(CC)CC)c2ccccc2)cc1 (stereo not given)	L major viab 99 (no result: S1P3 antag)
Cc1ccnc(Sc2ccc([N+](=O)[O-])cc2[N+](=O)[O-])n1	L major viab 100 (no result: S1P3 antag)
COc1ccc(/C=C(\NC(=O)c2ccccc2)C(=O)OCC2CCCN3CCCCC23)cc1OC (stereo not given)	L major viab 73
O=C(CCSCCc1ccccn1)Nc1c(F)c(F)c(F)c(F)c1F	none
CCCCOc1ccc(CSC2=NCCN2)cc1[N+](=O)[O-]	L major viab 95.0
Cc1ccc2nc(-c3ccccc3)cc(C(=O)N3CCc4ccccc4C3)c2c1	none (no result: S1P3 antag)
O=C(Oc1cccc2cccnc12)c1ccc2c(c1)OCCO2	S1P3 antag 61
Cc1nn(CC(=O)Nc2ccc(Cl)c(S(=O)(=O)N(C)C)c2)c(C)c1[N+](=O)[O-]	none
COCCNC(=S)NC1CC2CCC(C1)N2Cc1ccccc1 (stereo not given)	none
CCOC(=O)c1sc(-c2ccccc2)cc1NC(=O)Nc1ccc([N+](=O)[O-])cc1	L major viab 85
O=C(COC(=O)Cn1cnc2ccccc2c1=O)Nc1ccccc1Sc1ccc(Cl)cc1	L major viab 69
CCOC(=O)CCNC(=O)N1CCCC(CNS(=O)(=O)c2cccs2)C1 (stereo not given)	none
O=C(CSc1nc(C2CC2)nc2ccccc12)N1c2ccccc2Sc2ccccc21	L major viab 50 (no result: S1P3 antag)
Cc1cc(CN2CCCC(CO)(Cc3cccc(Cl)c3)C2)n[nH]1 (stereo not given)	none
CCCc1cc(-c2ccc(O)c(OCC)c2)c(C#N)c(N)n1	none
C/C(=N\NC(=O)c1c[nH]c2ccccc12)c1ccccn1	L major viab 100.5
Cc1cc(C)c(NC(=O)CN(C2CCCCC2)C2CCCCC2)c(C)c1	L major viab 96 (no result: S1P3 antag)
CSc1cccc(NC(=S)N2CCCN(Cc3ccc(F)cc3)C2)c1	L major viab 86
CC(C)(C)C1C/C(=C/c2ccccn2)C(=O)/C(=C/c2ccccn2)C1 (stereo not given)	L major viab 101
COc1nnc(-c2ccc(N3CCCCC3)c(NC(=O)C3CCCCC3)c2)c2ccccc12	L major viab 54 (no result: S1P3 antag)
Cc1ccc2cc(CN(CCCN3CCOCC3)C(c3nnnn3Cc3ccco3)C(C)C)c(=O)[nH]c2c1C (stereo not given)	L major viab 67 (no result: Mdm2 ligase inh, S1P3 antag)
O=C(Nc1cccc(C(F)(F)F)c1)C12CC3CC(CC(C3)C1)C2	none (no result: Mdm2 ligase inh, S1P3 antag)
CN=c1scc(C)n1/N=C/c1ccc(O)cc1O	L major viab 58
CC(=O)Nc1ccc(NC(=O)[C@@H]2CCCN2S(=O)(=O)c2ccc3c(c2)OCCO3)cc1	none
O=C(Nc1nc2ccc(F)cc2s1)c1ccccn1	L major viab 100
COc1cc(CNCCc2ccccc2)ccc1OCC(=O)NC(C)(C)C	L major viab 99 (no result: S1P3 antag)
C=CCn1c(SCC(=O)Nc2cc3oc4ccccc4c3cc2OC)nnc1-c1cnccn1	none
COC(=O)[C@@]1(Cc2ccc(OC)cc2)[C@@H]2C(=CC(=O)[C@H]2CC(=O)C(=O)N2CCCC2)CN1C(=O)c1ccccc1	L major viab 100.3 (no result: Mdm2 ligase inh)
Cc1ccc(-n2c(-c3ccncc3)nnc2-c2cccs2)cc1	none (no result: Mdm2 ligase inh)
O=C(NCCC1=CCCCC1)C(=O)NCC1OCCCN1S(=O)(=O)c1cc(F)ccc1F (stereo not given)	none
CC(=O)Nc1ccc(Nc2cc(C)nc3c(-c4ccc(Cl)cc4)c(C)nn23)cc1	L major viab 93
CC(C)(C)n1nnnc1C(c1ccc(C(F)(F)F)cc1)N(Cc1ccc(F)cc1)Cc1ccco1 (stereo not given)	L major viab 77 (no result: S1P3 antag)
O=C(Cn1cnc2ccccc2c1=O)NCCC(=O)Nc1ccc2c(c1)OCO2	none
COc1ccc(CC(=O)Nc2ccc(C(C)=O)cc2)cc1	none
CCOc1ccc2cc(C3CC(c4ccco4)=NN3S(C)(=O)=O)c(Cl)nc2c1 (stereo not given)	none (no result: L major viab)
C=C1CCC2C(C)(C)[C@H](O)CC[C@@]2(C)[C@@H]1COc1cc(=O)oc2ccccc12 (stereo not given in full)	L major viab 98.0 (no result: Mdm2 ligase inh)
CSc1nc(Cl)cc(N(CCO)CCO)n1	none (no result: S1P3 antag)
O=C(NCSc1ccnc(SCNC(=O)c2ccc(F)cc2)n1)c1ccc(F)cc1	none (no result: S1P3 antag)
COc1ccc(CNC2CCCc3ccccc32)cc1OC (stereo not given)	none
Cc1ccc(C(=O)c2cnc3ccccc3c2-c2ccccc2)cc1	L major viab 57.1 (no result: S1P3 antag)
Cn1cc([C@@H]2C[C@H]3CN(C4CCCC4)C(=O)[C@]34CCCN24)c(-c2ccccc2)n1	none
CCC(C)NS(=O)(=O)c1ccc(NS(=O)(=O)c2ccc(F)cc2)cc1 (stereo not given)	none (no result: S1P3 antag)
CN1C(C(=O)NCc2ccc(OC(F)(F)F)cc2)CC2Cn3c(nc4ccccc43)C21 (stereo not given)	none (no result: L major viab, S1P3 antag, S1P4 antag, S1P4 agonist)
COc1ccc(C2C(C(=O)c3ccccc3)=C(C)Nc3nc4ccccc4n32)c(OC)c1 (stereo not given)	L major viab 87 (no result: Mdm2 ligase inh)
Cc1ccc(N2C(=O)C(NC(=O)c3ccccc3)(C(F)(F)F)C3=C2CC(C)(C)CC3=O)cc1 (stereo not given)	L major viab 89.0
Cc1cccc(S(=O)(=O)c2c(N)n(/N=C/c3ccco3)c3nc4ccccc4nc23)c1	L major viab 53
O=C(/C=C/c1ccccc1)Nc1cccc(S(=O)(=O)Nc2ccccc2F)c1	none
Cc1nn(CC(N)=O)c(=O)c2ccccc12	L major viab 99.8 (no result: S1P3 antag)

Compound activity: PubChem, several laboratories
